In brackets after ≈: the same amount, converted by molar mass.
Key:
P388 = experiment: Cytotoxicity against mouse P388 ATCC CCL-46 cells; type: functional, cell-based
How it was run: (§1)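 Lines maintained in log-phase growth in EMEM/neaa with 5% fetal calf serum, 10-2 M sodium bicarbonate, 0.1 g/L penicillin G and 0.1 g/L streptomycin sulfate. P-388 grown as suspension culture; A-549, HT-29 and MEL-28 as monolayers. Compounds dissolved in DMSO–MeOH (1:9). Read-out IC50 in µg/mL.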

[1] = Cytotoxicity against human SK MEL28 ATCC HTB-72 cells; type: functional, cell-based; details: SK-MEL-28; how it was run: as §1
HT-29 = experiment: Cytotoxicity against human HT-29 ATCC HTB-38 cells; type: functional, cell-based; how it was run: as §1
A549 = experiment: Cytotoxicity against human A549 ATCC CCl-185 cells; type: functional, cell-based; how it was run: as §1
[2] = biological target: Aldo-keto reductase family 1 member B1 (Homo sapiens, UniProt P15121); experiment: Inhibition of human recombinant aldose reductase
How it was run: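 Recombinant human aldose reductase, purified by a published method. In vitro inhibition measured by a modified version of that method. Values given as IC50 in µg/mL.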

## Cc1c(O)c(O)cc2c1C(=O)C[C@@H]1[C@@]2(C)CC[C@@]2(C)[C@@H]3C[C@@H](C)C(=O)C[C@]3(C)CC[C@]12C
P388
  IC50: 5 µg/mL (≈ 11.4 µM)
[1]
  IC50: 10 µg/mL (≈ 22.8 µM)
HT-29
  IC50: 10 µg/mL (≈ 22.8 µM)
A549
  IC50: 5 µg/mL (≈ 11.4 µM)
[2]
  IC50: 57 µM

## C[C@@H]1C[C@@H]2[C@@](C)(CC[C@@]3(C)[C@@]2(C)CC=C2c4cc(O)c(O)c(C=O)c4C=C[C@]23C)CC1=O
P388
  IC50: 10 µg/mL (≈ 23 µM)
[1]
  IC50: 10 µg/mL (≈ 23 µM)
HT-29
  IC50: 10 µg/mL (≈ 23 µM)
A549
  IC50: 10 µg/mL (≈ 23 µM)
[2]
  IC50: 57.5 µM

## CC1=C(O)C(=O)C=C2C1=C[C@H](O)[C@@H]1[C@@]2(C)CC[C@@]2(C)[C@@H]3C[C@@H](C)C(=O)C[C@]3(C)CC[C@]12C
P388
  IC50: 5 µg/mL (≈ 11.4 µM)
[1]
  IC50: 5 µg/mL (≈ 11.4 µM)
HT-29
  IC50: 5 µg/mL (≈ 11.4 µM)
A549
  IC50: 5 µg/mL (≈ 11.4 µM)
[2]
  IC50: 57 µM

## CC1=C(O)C(=O)C=C2C1=CC(=O)[C@@H]1[C@@]2(C)CC[C@@]2(C)[C@@H]3C[C@@H](C)C(=O)C[C@]3(C)CC[C@]12C [AMAZOQUINONE]
P388
  IC50: 2.5 µg/mL (≈ 5.73 µM)
[1]
  IC50: 5 µg/mL (≈ 11.5 µM)
HT-29
  IC50: 5 µg/mL (≈ 11.5 µM)
A549
  IC50: 5 µg/mL (≈ 11.5 µM)
[2]
  IC50: 57.3 µM
